From ChEMBL document CHEMBL4350961, “Discovery of Pyrrolo[3,2- d]pyrimidin-4-one Derivatives as a New Class of Potent and Cell-Active Inhibitors of P300/CBP-Associated Factor Bromodomain” (J Med Chem, 2019)
The source made the active and inactive calls.

Legend:
[1] = biological target: Dual specificity mitogen-activated protein kinase kinase 3 (Homo sapiens) (UniProt P46734); assay: Inhibition of human MKK3 at 10 uM by radiometric method
Procedure, shortened: (§1)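 Kinase panel of 422 kinases screened by Eurofins KinaseProfiler at a single test-compound concentration of 10 µM.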

[2] = tested on: Discoidin domain-containing receptor 2 (Homo sapiens), Q16832 [UNDEFINED MUTATION]; assay: Inhibition of recombinant human DDR2 S642A mutant (467 to end residues) at 10 uM using KKSRGDYMTMQIG as substrate measured after 40 mins in presence of [gamma33P]ATP by scintillation counting method
[3] = biological target: SRSF protein kinase 3 (Homo sapiens) (UniProt Q9UPE1); assay: Inhibition of recombinant full-length human MSSK1 at 10 uM using ERMRPRKRQGSVRRRV as substrate measured after 40 mins in presence of [gamma33P]ATP by scintillation counting method
[4] = biological target: Dual specificity mitogen-activated protein kinase kinase 4 (Homo sapiens) (UniProt P45985); assay: Inhibition of recombinant human MKK4 (34 to end residues) at 10 uM using unactive JNK1a1 as substrate measured after 40 mins in presence of [gamma33P]ATP by scintillation counting method
[5] = tested on: Serine/threonine-protein kinase N1 (Homo sapiens), Q16512 [V901I]; assay: Inhibition of human PRK1 V901I mutant (498 to end residues) using KKLNRTLSFAEPG as substrate measured after 40 mins in presence of [gamma33P]ATP by scintillation counting method; procedure, shortened: as §1
[6] = biological target: Serine/threonine-protein kinase NLK (Homo sapiens) (UniProt Q9UBE8); assay: Inhibition of recombinant human NLK (121 to end residues) at 10 uM using myelin basic protein as substrate measured after 40 mins in presence of [gamma33P]ATP by scintillation counting method
[7] = biological target: Insulin-like growth factor 1 receptor (Homo sapiens) (UniProt P08069); assay: Inhibition of recombinant human IGF1R (959 to end residues) at 10 uM using KKKSPGEYVNIEFG as substrate measured after 40 mins in presence of [gamma33P]ATP by scintillation counting method
[8] = tested on: Platelet-derived growth factor receptor alpha (Homo sapiens), P16234 [V561D]; assay: Inhibition of recombinant human PDGFRalpha V561D mutant (550 to end residues) at 10 uM using GGMEDIYFEFMGGKKK as substrate measured after 40 mins in presence of [gamma33P]ATP by scintillation counting method
[9] = biological target: Aurora kinase C (Homo sapiens) (UniProt Q9UQB9); assay: Inhibition of recombinant human AURKC (35 to end residues) at 10 uM using AKRRRLSSLRA as substrate measured after 40 mins in presence of [gamma33P]ATP by scintillation counting method
[10] = tested on: Platelet-derived growth factor receptor alpha (Homo sapiens), P16234 [D842V]; assay: Inhibition of recombinant human PDGFRalpha D842V mutant (550 to end residues) at 10 uM using GGMEDIYFEFMGGKKK as substrate measured after 40 mins in presence of [gamma33P]ATP by scintillation counting method
[11] = biological target: Ribosomal protein S6 kinase alpha-3 (Homo sapiens) (UniProt P51812); assay: Inhibition of human Rsk2 (2 to end residues) using KKKNRTLSVA as substrate measured after 40 mins in presence of [gamma33P]ATP by scintillation counting method; procedure, shortened: as §1
[12] = biological target: Casein kinase II subunit alpha (Homo sapiens) (UniProt P68400); assay: Inhibition of recombinant full length human CK2alpha1 at 10 uM using RRRDDDSDDD as substrate measured after 40 mins in presence of [gamma33P]ATP by scintillation counting method
[13] = biological target: cGMP-dependent protein kinase 1 (Homo sapiens) (UniProt Q13976); assay: Inhibition of recombinant full-length human PKG1beta at 10 uM using RRRLSFAEPG as substrate measured after 40 mins in presence of [gamma33P]ATP by scintillation counting method
[14] = biological target: Serine/threonine-protein kinase WNK3 (Homo sapiens) (UniProt Q9BYP7); assay: Inhibition of human WNK3 (1 to 434 residues) using myelin basic protein as substrate measured after 40 mins in presence of [gamma33P]ATP by scintillation counting method
[15] = biological target: MAP/microtubule affinity-regulating kinase 3 (Homo sapiens) (UniProt P27448); assay: Inhibition of recombinant full-length human MARK3 at 10 uM using KKKVSRSGLYRSPSMPENLNRPR as substrate measured after 40 mins in presence of [gamma33P]ATP by scintillation counting method
[16] = biological target: Tyrosine-protein kinase Fgr (Homo sapiens) (UniProt P09769); assay: Inhibition of recombinant human FGR (2 to end residues) at 10 uM using poly(Glu, Tyr) 4:1 as substrate measured after 40 mins in presence of [gamma33P]ATP by scintillation counting method
[17] = biological target: Tyrosine-protein kinase JAK3 (Homo sapiens) (UniProt P52333); assay: Inhibition of recombinant human JAK3 (781 to end residues) at 10 uM using GGEEEEYFELVKKKK as substrate measured after 40 mins in presence of [gamma33P]ATP by scintillation counting method
[18] = biological target: Protein polybromo-1 (Homo sapiens) (UniProt Q86U86); assay: Binding affinity to human partial length PBRM1 bromodomain 2 (S178 to E291 residues) expressed in bacterial expression system at 1 uM by BROMOscan assay
Procedure, shortened: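 BROMOscan bromodomain cross-screen run by an outside service, compound at 1 µM against 32 recombinant bromodomains. Binding given as percent of control.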

[19] = biological target: [Pyruvate dehydrogenase (acetyl-transferring)] kinase isozyme 2, mitochondrial (Homo sapiens) (UniProt Q15119); assay: Inhibition of human PDHK2 at 10 uM by radiometric method; procedure, shortened: as §1
[20] = biological target: Tyrosine-protein kinase Lyn (Homo sapiens) (UniProt P07948); assay: Inhibition of recombinant full-length human Lyn at 10 uM using poly(Glu, Tyr) 4:1 as substrate measured after 40 mins in presence of [gamma33P]ATP by scintillation counting method
[21] = biological target: Protein kinase C zeta type (Homo sapiens) (UniProt Q05513); assay: Inhibition of recombinant human PKCzeta (2 to end residues) at 10 uM using ERMRPRKRQGSVRRRV as substrate measured after 40 mins in presence of [gamma33P]ATP by scintillation counting method
[22] = biological target: Serine/threonine-protein kinase Nek2 (Homo sapiens) (UniProt P51955); assay: Inhibition of recombinant full-length human NEK2 at 10 uM using myelin basic protein as substrate measured after 40 mins in presence of [gamma33P]ATP by scintillation counting method
[23] = biological target: Serine/threonine-protein kinase Nek9 (Homo sapiens) (UniProt Q8TD19); assay: Inhibition of recombinant human NEK9 (1 to 324 residues) at 10 uM using myelin basic protein as substrate measured after 40 mins in presence of [gamma33P]ATP by scintillation counting method
[24] = biological target: PI3-kinase p110-alpha/p85-alpha (Homo sapiens) (UniProt P27986+P42336); assay: Inhibition of recombinant full-length human PI3K p110alpha/p85alpha at 10 uM using phosphatidylinositol-4, 5-bisphosphate as substrate measured after 40 mins by fluorescence assay; assay type: protein-complex assay

Chain of Dual specificity mitogen-activated protein kinase kinase 3 (Homo sapiens) (P46734 whole entry): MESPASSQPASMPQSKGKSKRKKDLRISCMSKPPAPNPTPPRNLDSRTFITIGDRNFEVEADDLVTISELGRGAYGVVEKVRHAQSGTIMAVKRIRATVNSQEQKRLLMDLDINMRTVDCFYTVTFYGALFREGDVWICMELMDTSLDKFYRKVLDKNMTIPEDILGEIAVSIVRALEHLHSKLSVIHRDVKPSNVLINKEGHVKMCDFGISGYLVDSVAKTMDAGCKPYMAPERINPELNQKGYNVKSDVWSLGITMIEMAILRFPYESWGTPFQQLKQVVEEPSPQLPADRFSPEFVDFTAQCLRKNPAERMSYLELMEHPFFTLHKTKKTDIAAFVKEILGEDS
Chain of Tyrosine-protein kinase Lyn (Homo sapiens) (P07948 2-512 limits assumed): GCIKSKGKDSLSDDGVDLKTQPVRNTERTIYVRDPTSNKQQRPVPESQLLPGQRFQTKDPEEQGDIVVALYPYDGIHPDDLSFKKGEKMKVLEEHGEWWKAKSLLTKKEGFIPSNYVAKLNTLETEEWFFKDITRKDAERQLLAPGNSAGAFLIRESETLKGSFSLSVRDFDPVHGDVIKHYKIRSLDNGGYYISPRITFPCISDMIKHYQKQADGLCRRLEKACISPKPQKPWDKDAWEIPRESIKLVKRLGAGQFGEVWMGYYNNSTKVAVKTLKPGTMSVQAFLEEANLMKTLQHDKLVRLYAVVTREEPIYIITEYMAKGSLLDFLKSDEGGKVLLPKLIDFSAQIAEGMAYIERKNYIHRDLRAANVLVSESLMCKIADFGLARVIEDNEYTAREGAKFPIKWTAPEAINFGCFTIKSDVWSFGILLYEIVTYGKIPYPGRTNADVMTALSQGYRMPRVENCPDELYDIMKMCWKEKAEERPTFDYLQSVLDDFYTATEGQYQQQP
Chain of Platelet-derived growth factor receptor alpha (Homo sapiens), P16234 [V561D] (P16234 whole entry V561D): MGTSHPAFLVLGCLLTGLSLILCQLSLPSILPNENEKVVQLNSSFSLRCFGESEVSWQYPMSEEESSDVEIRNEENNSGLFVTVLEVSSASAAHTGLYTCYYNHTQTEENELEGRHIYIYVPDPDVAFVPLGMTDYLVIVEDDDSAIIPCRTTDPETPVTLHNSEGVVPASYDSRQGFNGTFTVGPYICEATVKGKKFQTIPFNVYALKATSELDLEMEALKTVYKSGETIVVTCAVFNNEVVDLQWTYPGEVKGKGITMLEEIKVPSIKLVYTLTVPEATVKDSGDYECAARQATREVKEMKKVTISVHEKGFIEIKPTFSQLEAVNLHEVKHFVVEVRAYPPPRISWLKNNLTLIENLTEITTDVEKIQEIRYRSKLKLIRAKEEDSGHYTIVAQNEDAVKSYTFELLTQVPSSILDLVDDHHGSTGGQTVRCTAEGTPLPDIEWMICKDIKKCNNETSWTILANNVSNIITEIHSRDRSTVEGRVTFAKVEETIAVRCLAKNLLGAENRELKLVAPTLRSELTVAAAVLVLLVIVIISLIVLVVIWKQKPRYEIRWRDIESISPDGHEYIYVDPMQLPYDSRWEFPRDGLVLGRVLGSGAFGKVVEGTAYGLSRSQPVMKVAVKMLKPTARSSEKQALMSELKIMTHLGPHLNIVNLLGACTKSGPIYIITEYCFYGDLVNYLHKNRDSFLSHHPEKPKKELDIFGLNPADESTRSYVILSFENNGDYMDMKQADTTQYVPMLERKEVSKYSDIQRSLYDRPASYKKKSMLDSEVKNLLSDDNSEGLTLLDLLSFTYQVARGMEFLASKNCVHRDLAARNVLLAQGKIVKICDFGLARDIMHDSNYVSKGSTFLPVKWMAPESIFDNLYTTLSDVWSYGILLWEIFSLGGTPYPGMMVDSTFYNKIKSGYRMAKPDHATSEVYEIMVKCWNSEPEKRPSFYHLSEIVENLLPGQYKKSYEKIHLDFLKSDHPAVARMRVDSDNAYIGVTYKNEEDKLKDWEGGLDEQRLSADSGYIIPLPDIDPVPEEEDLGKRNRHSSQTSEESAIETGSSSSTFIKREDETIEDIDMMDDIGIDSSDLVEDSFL
Chain of Dual specificity mitogen-activated protein kinase kinase 4 (Homo sapiens) (P45985 whole entry): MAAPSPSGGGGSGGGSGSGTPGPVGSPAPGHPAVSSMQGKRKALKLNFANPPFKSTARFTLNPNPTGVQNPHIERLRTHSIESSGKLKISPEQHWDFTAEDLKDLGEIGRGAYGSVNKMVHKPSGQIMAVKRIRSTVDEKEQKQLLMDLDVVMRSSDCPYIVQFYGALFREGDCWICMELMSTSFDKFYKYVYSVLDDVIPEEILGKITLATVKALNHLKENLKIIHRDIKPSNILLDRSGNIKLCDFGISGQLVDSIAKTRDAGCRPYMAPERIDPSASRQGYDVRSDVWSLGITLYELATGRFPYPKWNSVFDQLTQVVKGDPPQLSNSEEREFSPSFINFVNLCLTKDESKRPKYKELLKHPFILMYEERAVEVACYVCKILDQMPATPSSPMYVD
Chain of Insulin-like growth factor 1 receptor (Homo sapiens) (P08069 31-736 limits assumed): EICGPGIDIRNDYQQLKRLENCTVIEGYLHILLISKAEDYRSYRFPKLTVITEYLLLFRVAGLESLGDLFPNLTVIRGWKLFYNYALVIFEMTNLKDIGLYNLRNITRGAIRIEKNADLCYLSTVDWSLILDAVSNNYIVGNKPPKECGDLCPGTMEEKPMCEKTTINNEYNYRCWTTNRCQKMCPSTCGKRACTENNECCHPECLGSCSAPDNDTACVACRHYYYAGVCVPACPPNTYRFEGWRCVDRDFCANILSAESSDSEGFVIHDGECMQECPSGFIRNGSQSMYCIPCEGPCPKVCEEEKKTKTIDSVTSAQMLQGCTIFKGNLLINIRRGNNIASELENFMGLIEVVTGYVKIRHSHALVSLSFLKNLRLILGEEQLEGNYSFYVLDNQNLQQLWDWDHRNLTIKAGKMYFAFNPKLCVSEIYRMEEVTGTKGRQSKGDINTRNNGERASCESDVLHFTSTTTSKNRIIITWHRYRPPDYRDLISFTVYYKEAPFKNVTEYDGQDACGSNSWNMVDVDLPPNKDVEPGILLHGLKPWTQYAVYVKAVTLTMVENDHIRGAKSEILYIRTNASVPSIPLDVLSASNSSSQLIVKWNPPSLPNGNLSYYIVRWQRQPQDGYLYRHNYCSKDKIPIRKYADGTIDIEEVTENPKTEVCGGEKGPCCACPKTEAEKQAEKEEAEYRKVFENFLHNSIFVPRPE
Chain of Insulin-like growth factor 1 receptor (Homo sapiens) (P08069 741-1367 limits assumed): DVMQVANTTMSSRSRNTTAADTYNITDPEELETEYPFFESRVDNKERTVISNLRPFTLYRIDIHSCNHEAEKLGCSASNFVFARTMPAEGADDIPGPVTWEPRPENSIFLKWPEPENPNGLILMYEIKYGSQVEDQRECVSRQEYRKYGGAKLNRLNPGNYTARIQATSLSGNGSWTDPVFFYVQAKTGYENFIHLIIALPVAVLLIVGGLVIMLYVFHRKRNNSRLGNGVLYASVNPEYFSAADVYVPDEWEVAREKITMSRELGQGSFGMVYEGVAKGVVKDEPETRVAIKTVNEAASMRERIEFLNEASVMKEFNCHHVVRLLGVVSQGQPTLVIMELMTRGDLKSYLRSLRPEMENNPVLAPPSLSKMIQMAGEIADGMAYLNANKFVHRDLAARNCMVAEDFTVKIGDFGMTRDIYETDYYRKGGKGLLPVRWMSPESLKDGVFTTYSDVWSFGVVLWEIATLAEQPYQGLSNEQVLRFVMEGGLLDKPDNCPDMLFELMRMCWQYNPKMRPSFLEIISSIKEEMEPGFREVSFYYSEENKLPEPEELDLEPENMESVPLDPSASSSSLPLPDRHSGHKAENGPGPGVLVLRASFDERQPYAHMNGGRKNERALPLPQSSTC
Chain of Serine/threonine-protein kinase N1 (Homo sapiens), Q16512 [V901I] (Q16512 whole entry V901I): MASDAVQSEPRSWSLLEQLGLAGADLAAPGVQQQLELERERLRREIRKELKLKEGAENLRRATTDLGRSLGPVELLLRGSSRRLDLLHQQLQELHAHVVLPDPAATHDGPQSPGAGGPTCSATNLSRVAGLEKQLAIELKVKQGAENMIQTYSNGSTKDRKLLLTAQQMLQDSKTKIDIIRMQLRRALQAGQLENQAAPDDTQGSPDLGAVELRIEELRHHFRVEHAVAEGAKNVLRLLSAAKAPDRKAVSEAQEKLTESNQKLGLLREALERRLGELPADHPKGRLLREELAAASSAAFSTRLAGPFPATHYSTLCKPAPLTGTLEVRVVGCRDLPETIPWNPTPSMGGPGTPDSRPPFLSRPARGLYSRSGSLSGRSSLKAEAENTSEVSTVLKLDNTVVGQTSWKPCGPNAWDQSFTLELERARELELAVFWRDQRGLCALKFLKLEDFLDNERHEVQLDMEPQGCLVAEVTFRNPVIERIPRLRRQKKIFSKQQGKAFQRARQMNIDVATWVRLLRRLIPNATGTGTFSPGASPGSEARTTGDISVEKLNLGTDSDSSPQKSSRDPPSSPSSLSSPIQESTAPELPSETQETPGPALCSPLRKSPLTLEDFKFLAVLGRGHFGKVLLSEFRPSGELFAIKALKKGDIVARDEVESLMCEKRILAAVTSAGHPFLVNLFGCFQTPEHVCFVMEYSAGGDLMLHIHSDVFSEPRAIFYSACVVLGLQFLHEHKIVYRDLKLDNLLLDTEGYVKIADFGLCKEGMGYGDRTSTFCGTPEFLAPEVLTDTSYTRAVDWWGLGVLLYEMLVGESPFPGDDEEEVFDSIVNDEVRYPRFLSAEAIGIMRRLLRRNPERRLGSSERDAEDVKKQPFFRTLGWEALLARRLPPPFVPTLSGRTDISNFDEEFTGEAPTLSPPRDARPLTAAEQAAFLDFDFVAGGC
Chain of Casein kinase II subunit alpha (Homo sapiens) (P68400 whole entry, looked up): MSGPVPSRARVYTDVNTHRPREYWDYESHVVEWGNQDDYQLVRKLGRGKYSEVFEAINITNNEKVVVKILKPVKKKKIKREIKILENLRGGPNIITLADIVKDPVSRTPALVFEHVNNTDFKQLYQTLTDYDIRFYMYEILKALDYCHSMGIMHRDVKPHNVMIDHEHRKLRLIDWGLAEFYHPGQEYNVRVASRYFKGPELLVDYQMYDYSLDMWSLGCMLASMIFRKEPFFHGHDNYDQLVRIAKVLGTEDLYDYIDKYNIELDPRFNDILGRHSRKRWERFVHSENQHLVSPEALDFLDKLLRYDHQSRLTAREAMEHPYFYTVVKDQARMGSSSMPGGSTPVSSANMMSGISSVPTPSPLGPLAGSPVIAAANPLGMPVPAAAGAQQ

CN1C[C@H](Nc2nc3cc[nH]c3c(=O)n2C)C[C@H](c2ccc3c(c2)OCCO3)C1
inactive: inhibition [1] | inhibition [2] | inhibition [3] | inhibition [4] | inhibition [5] | inhibition [6] | inhibition [7] | inhibition [8] | inhibition [9] | inhibition [10] | inhibition [11] | inhibition [12] | inhibition [13] | inhibition [14] | inhibition [15] | inhibition [16] | inhibition [17] | Activity [18] | inhibition [19] | inhibition [20] | inhibition [21] | inhibition [22] | inhibition [23] | inhibition [24]
